Activity calls are given as the source filed them. No cut-off for these calls is given here.
Assays:
Type in all cases: functional, organism-based
Escherichia coli [1] = assay: Antiadherent activity against P-fimbriated Escherichia coli in human erythrocyte assessed as suppression of agglutination using latex beads coated with P receptor analogue at 1.2 mg/ml
Outline: (§1)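 Uropathogenic P-fimbriated E. coli from patient urine, grown in tryptose broth 16 h at 37 °C, then overnight on CFA plates. Washed cells at 5 × 10^8/mL in PBS pH 7.0. Compounds in PBS neutralized with 1 N NaOH, 2-fold serial dilutions, 30 µL with 10 µL bacteria for 10 min at RT with shaking. 3% A1 Rh+ human RBCs or P-receptor-coated latex beads added separately, 20 min RT. Agglutination suppression scored microscopically (+/−).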

Escherichia coli [2] = assay: Antiadherent activity against P-fimbriated Escherichia coli in human erythrocyte assessed as suppression of agglutination using latex beads coated with P receptor analogue at 0.6 mg/ml; outline: as §1
Escherichia coli [3] = assay: Antiadherent activity against P-fimbriated Escherichia coli in human erythrocyte assessed as suppression of agglutination using latex beads coated with P receptor analogue at 2.4 mg/ml; outline: as §1
Escherichia coli [4] = assay: Antiadherent activity against P-fimbriated Escherichia coli in human erythrocyte assessed as suppression of agglutination using latex beads coated with P receptor analogue at 0.15 mg/ml; outline: as §1
Escherichia coli [5] = assay: Antiadherent activity against P-fimbriated Escherichia coli in human erythrocyte assessed as suppression of agglutination using latex beads coated with P receptor analogue at 0.3 mg/ml; outline: as §1

Row | SMILES | Activity (Escherichia coli [1]) | Activity (Escherichia coli [2]) | Activity (Escherichia coli [3]) | Activity (Escherichia coli [4]) | Activity (Escherichia coli [5])
1 | Oc1cc(O)c2c(c1)O[C@@]1(c3ccc(O)c(O)c3)Oc3cc(O)c4c(c3[C@@H]2[C@H]1O)O[C@H](c1ccc(O)c(O)c1)[C@H](O)C4 | inactive | inactive | Active | inactive | inactive
2 | Oc1cc(O)c2c(c1)O[C@H](c1ccc(O)c(O)c1)[C@H](O)[C@H]2c1c(O)cc(O)c2c1O[C@H](c1ccc(O)c(O)c1)[C@H](O)C2 | inactive | inactive | inactive | inactive | inactive
3 | Oc1cc(O)c2c(c1)O[C@H](c1ccc(O)c(O)c1)[C@H](O)[C@H]2c1c(O)cc2c(c1O)[C@@H]1c3c(cc(O)c4c3O[C@H](c3ccc(O)c(O)c3)[C@H](O)C4)O[C@](c3ccc(O)c(O)c3)(O2)[C@@H]1O | Active | Active | Active | inactive | Active
4 | Oc1cc(O)c2c(c1)O[C@H](c1ccc(O)c(O)c1)[C@H](O)[C@H]2c1c(O)cc(O)c2c1O[C@@]1(c3ccc(O)c(O)c3)Oc3cc(O)c4c(c3[C@@H]2[C@H]1O)O[C@H](c1ccc(O)c(O)c1)[C@H](O)C4 | Active | Active | Active | inactive | inactive
5 | Oc1cc(O)c2c(c1)O[C@@]1(c3ccc(O)c(O)c3)Oc3cc(O)c4c(c3[C@@H]2[C@H]1O)O[C@H](c1ccc(O)c(O)c1)[C@H](O)[C@H]4c1c(O)cc(O)c2c1O[C@H](c1ccc(O)c(O)c1)[C@H](O)C2 [CINNAMTANNIN B1] | Active | Active | Active | Not Active | Active
6 | Oc1cc(O)c2c(c1)O[C@H](c1ccc(O)c(O)c1)[C@H](O)C2 | inactive | inactive | inactive | inactive | inactive
